Here are results for three molecules from ChEMBL document CHEMBL4725247, “Cytosolic delivery of peptidic STAT3 SH2 domain inhibitors” (Bioorg Med Chem, 2020).

Active and inactive are the calls of the source. The rule behind the calls is not given here. Where a SMILES comes first, the peptide text is derived from it. Bridges are numbered along the chain shown (N, C = ends). Roman numbers before positions name the chains, in order. [ ]: non-standard residue; d: D form. F2Pmp = N[C@@H](Cc1ccc(C(F)(F)P(=O)(O)O)cc1)C(=O)O; pY = N[C@@H](Cc1ccc(OP(=O)(O)O)cc1)C(=O)O; 2Nal = N[C@@H](Cc1ccc2ccccc2c1)C(=O)O; βAla = NCCC(=O)O Some results are limits rather than exact numbers.

For data set [1], the target named is Signal transducer and activator of transcription 3 (Homo sapiens) (UniProt P40763). Kind of data set: Inhibition of OSM-stimulated STAT3 activity in human U3A cell at 25 uM pretreated for 24 hrs followed by OSM stimulation and measured after 6 hrs by bright Glo-luciferase reporter gene assay. A digest of the protocol: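 STAT3-luc U3A fibrosarcoma reporter cells seeded at 10⁴ cells/well overnight. Pretreated with peptide or vehicle (10 or 25 μM) for 24 h at 37 °C in DMEM + 10% FBS, then stimulated 6 h with OSM 10 ng/mL. Luciferase read by Bright-Glo luminescence. Controls: OSM alone and unstimulated cells.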
Sequence of Signal transducer and activator of transcription 3 (Homo sapiens) (P40763 whole entry): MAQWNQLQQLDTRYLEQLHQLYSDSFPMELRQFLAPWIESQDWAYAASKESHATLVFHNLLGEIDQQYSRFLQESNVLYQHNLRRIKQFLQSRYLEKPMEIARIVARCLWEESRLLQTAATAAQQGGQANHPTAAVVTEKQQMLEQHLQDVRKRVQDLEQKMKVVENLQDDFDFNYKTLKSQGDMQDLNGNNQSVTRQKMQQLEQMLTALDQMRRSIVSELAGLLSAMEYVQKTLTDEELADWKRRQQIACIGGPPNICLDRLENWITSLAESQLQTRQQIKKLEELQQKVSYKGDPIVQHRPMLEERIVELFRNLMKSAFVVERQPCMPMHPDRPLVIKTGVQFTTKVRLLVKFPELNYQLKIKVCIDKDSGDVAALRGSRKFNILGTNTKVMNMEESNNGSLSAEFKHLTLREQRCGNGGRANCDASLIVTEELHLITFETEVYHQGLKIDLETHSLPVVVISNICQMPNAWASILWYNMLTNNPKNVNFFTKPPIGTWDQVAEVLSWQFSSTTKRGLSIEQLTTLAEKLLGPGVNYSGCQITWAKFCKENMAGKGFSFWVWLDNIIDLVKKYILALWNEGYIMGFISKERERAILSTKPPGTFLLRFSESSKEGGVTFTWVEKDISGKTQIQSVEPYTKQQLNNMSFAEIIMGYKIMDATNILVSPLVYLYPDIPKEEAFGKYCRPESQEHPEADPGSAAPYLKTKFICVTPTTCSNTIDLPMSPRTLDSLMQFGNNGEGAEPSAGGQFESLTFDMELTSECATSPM
A general note: A reporter such as luciferase makes a cellular process visible.

The nature of data set [2]: Stability in human HeLa cell lysate assessed as compound remaining at 150 uM measured after 24 hrs by reverse-phase HPLC assay. Format: ADME, subcellular. As to conditions: read-out: Stabilty. The essentials:
(§1)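 Clarified lysate made from HeLa cells lysed on ice for 15 min in 50 mM Tris, 250 mM NaCl, 0.5% IGEPAL CA-630, pH 8.0. Peptide added at 150 μM and held at 37 °C. Peak area normalized to time zero.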

In another data set the test system is MDA-MB-468. In words: Cytotoxicity against human MDA-MB-468 cells assessed as cell viability at 25 uM measured after 72 hrs by Celltiter-Glo assay. It is filed as functional, cell-based. The essentials: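 MDA-MB-468 breast cancer cells seeded at 3 × 10³ cells/well overnight, then given peptide or vehicle (10 or 25 μM) and kept at 37 °C for 72 h. Viability read by CellTiter-Glo luminescence.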
For orientation: In ATP-based viability assays light output follows the ATP content of the culture.

The nature of data set [3]: Stability of the compound in DMEM with 10% FBS (fetal bovine serum) at 150 uM measured at 24 hrs by reverse-phase HPLC assay.
A short description of data set [4]: Stability in human HeLa cell lysate assessed as compound remaining at 150 uM measured after 1 hr by reverse-phase HPLC assay. It is filed as ADME, subcellular. As to conditions: read-out: Stabilty. A digest of the protocol: as §1

As to `CC(C)C[C@H](NC(=O)[C@H](Cc1ccc(C(F)(F)P(=O)(O)O)cc1)NC(=O)CNC(=O)CCNC(=O)CCNC(=O)CC[C@@H]1NC(=O)[C@@H](CCCNC(=N)N)NC(=O)[C@H](CCCNC(=N)N)NC(=O)[C@@H](CCCNC(=N)N)NC(=O)[C@H](CCCNC(=N)N)NC(=O)[C@H](Cc2ccc3ccccc3c2)NC(=O)[C@@H](Cc2ccccc2)NC(=O)[C@H](Cc2ccccc2)NC1=O)C(=O)N1CCC[C@H]1C(=O)N(C)[C@@H](CCC(N)=O)C(=O)N[C@H](C(=O)N[C@H](C(N)=O)C(C)C)[C@@H](C)O`, in data set [1], the inhibition entry is “inactive”. For the same molecule, the remaining at 24 h, 150 µM in data set [2] is 100%. Further, the outcome with MDA-MB-468 was inactive.

On to `CC(C)C[C@H](NC(=O)[C@H](Cc1ccc(C(F)(F)P(=O)(O)O)cc1)NC(=O)CNC(=O)CCNC(=O)CCNC(=O)CC[C@@H]1NC(=O)[C@@H](CCCNC(=N)N)NC(=O)[C@H](CCCNC(=N)N)NC(=O)[C@@H](CCCNC(=N)N)NC(=O)[C@H](CCCNC(=N)N)NC(=O)[C@H](Cc2ccc3ccccc3c2)NC(=O)[C@@H](Cc2ccccc2)NC(=O)[C@H](Cc2ccccc2)NC1=O)C(=O)N1CCC[C@H]1C(=O)N[C@@H](CCC(N)=O)C(=O)N[C@H](C(=O)N[C@H](C(N)=O)C(C)C)[C@@H](C)O` (I: cyclo(F[dF][2Nal]R[dR]R[dR]E) / II: [βAla][βAla]G[F2Pmp]LPQTV-NH2; amide I:8-II:N), for which the inhibition result in data set [1] is “inactive”. Moreover, the Stabilty result in data set [3] is given as “Stable”.

Take `CC(C)C[C@H](NC(=O)[C@H](Cc1ccc(OP(=O)(O)O)cc1)NC(=O)CNC(=O)CCNC(=O)CCNC(=O)CC[C@@H]1NC(=O)[C@@H](CCCNC(=N)N)NC(=O)[C@H](CCCNC(=N)N)NC(=O)[C@@H](CCCNC(=N)N)NC(=O)[C@H](CCCNC(=N)N)NC(=O)[C@H](Cc2ccc3ccccc3c2)NC(=O)[C@@H](Cc2ccccc2)NC(=O)[C@H](Cc2ccccc2)NC1=O)C(=O)N1CCC[C@H]1C(=O)N[C@@H](CCC(N)=O)C(=O)N[C@H](C(=O)N[C@H](C(N)=O)C(C)C)[C@@H](C)O` (I: cyclo([2Nal]R[dR]R[dR]EF[dF]) / II: [βAla][βAla]G[pY]LPQTV-NH2; amide I:6-II:N): the inhibition entry in data set [1] was “inactive”. Also, the remaining at 1 h, 150 µM in data set [4] is below 20%. Further, the Stabilty result in data set [3] is reported as “Unstable”.
